# What was measured:
# [1] = biological target: Cannabinoid receptor 2 (Homo sapiens) (UniProt P34972); assay: Displacement of [3H]CP-55940 from human CB2 receptor expressed in CHO cells at 10 uM; assay type: cell-based
# Procedure, shortened: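 Competition binding on membranes of cells expressing hCB2 (40 µg per tube) with [3H]-CP-55940 (1 nM) at 30 °C for 1 h. Buffer: 50 mM Tris-HCl, 3 mM MgCl2, 1 mM EDTA, 0.5% BSA, pH 7.4. DMSO stocks diluted 100× into buffer. Nonspecific binding defined with 10 µM HU-210. Bound label collected by filtration on PEI-pretreated GF/B filters and counted by scintillation. Run at least in triplicate.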
# Cannabinoid receptor 1 [2] = biological target: T1, Cannabinoid receptor 1 (Homo sapiens, UniProt P21554); assay: biochemical; assay type: cell-based, CHO
# Cannabinoid receptor 1 [3] = biological target: T1, Cannabinoid receptor 1; conditions: at 10 µM
# Cannabinoid receptor 1 [4] = biological target: T1, Cannabinoid receptor 1; assay: Activity at human CB1 receptor by [35S]GTP-gamma-S binding stimulation assay; assay type: functional
# Chain of Cannabinoid receptor 2 (Homo sapiens) (P34972 whole entry): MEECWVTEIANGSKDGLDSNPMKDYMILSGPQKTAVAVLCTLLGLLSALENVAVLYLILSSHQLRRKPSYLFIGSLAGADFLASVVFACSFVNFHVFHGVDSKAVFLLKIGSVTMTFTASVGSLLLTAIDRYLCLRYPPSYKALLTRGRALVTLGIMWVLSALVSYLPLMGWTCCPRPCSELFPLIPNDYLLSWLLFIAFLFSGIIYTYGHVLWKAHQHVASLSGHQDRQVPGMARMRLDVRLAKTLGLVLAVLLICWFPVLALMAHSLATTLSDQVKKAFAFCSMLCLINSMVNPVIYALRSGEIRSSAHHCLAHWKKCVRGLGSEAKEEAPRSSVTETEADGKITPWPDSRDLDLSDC
# T1 sequence (P21554 whole entry): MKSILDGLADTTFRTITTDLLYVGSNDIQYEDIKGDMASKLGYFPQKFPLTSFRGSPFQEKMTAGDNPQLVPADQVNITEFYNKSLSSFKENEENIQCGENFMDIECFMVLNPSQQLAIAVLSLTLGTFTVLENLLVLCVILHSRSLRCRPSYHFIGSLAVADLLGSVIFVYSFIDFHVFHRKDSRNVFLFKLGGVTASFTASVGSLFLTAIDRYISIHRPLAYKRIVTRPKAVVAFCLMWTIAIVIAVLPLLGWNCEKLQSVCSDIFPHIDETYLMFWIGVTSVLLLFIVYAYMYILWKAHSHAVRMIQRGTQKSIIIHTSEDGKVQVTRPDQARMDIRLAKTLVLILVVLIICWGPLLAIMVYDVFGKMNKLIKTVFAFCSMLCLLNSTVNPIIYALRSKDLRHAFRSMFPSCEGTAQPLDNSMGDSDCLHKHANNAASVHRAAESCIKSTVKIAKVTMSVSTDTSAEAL
Compound,Activity [1] [%],Ki (Cannabinoid receptor 1 [2]),Emax (Cannabinoid receptor 1 [3]; filed as inverse agonist) [%],EC50 (Cannabinoid receptor 1 [4]),Emax (Cannabinoid receptor 1 [3]; filed as agonist) [%]
CCCCCCc1ccc(NC(=O)NC(c2ccccc2)c2ccccc2)cc1,24,,,,
O=C(Nc1ccc(Cl)cc1)NC(c1ccc(Cl)cc1)c1ccc(Cl)cc1,24,1.1 µM (antagonist),-74,1.05 µM (inverse agonist),
O=C(Nc1ccccc1)NC(c1ccc(F)cc1)c1ccc(F)cc1,< 10,,,,
S=C(Nc1ccccc1)NC(c1ccc(Br)cc1)c1ccc(Br)cc1,29,1.8 µM (antagonist),,,
O=C(Nc1ccc(Br)cc1)NC(c1ccc(Br)cc1)c1ccc(Br)cc1,22,0.5 µM (antagonist),-61,0.5 µM (inverse agonist),
O=C1NC(c2ccc(Br)cc2)(c2ccc(Br)cc2)C(=O)N1c1ccccc1,< 20,,,,
CCCCCCc1ccc(NC(=O)NC(c2ccc(Br)cc2)c2ccc(Br)cc2)cc1,< 20,,,,
O=C(Nc1ccc(I)cc1)NC(c1ccc(Br)cc1)c1ccc(Br)cc1,34,,,,
O=C1NC(c2ccc(F)cc2)(c2ccc(F)cc2)C(=O)N1c1ccccc1,< 20,,,,
O=C1NC(c2ccccc2)(c2ccccc2)C(=O)N1c1ccc(Br)cc1,< 20,,,,
O=C(Nc1ccc(Br)cc1)NC(c1ccc(I)cc1)c1ccc(I)cc1,19,0.75 µM (antagonist),,,
S=C(Nc1ccc(Cl)cc1)NC(c1ccc(Br)cc1)c1ccc(Br)cc1,29,1.5 µM (antagonist),-61,1.25 µM (inverse agonist),
O=C1N(c2ccc(Cl)cc2)C(=S)NC1(c1ccc(Br)cc1)c1ccc(Br)cc1,< 20,2.75 µM (antagonist),,,
COc1ccc(NC(=O)NC(c2ccccc2)c2ccccc2)cc1,< 20,,,,
S=C(Nc1ccc(Cl)cc1)NC(c1ccc(Cl)cc1)c1ccc(Cl)cc1,23,1.9 µM (antagonist),,,
CCCCCCC(C)(C)c1cc(O)c2c(c1)OC(C)(C)[C@H]1CC=C(CO)C[C@H]21 [DEXANABINOL],,0.019 µM (antagonist),,0.0006 µM (inverse agonist),200
O=C(Nc1ccc(Br)cc1)NC(c1ccc(Cl)cc1)c1ccc(Cl)cc1,29,1.25 µM (antagonist),-66,0.7 µM (inverse agonist),
O=C1NC(c2ccccc2)(c2ccccc2)C(=O)N1c1ccccc1,< 20,,,,
O=C(Nc1ccc(Cl)cc1)NC(c1ccc(Br)cc1)c1ccc(Br)cc1,31,0.65 µM (antagonist),-72,0.45 µM (inverse agonist),
O=C1N(c2ccccc2)C(=S)NC1(c1ccc(Br)cc1)c1ccc(Br)cc1,< 20,3.45 µM (antagonist),,,
S=C(Nc1ccccc1)NC(c1ccc(Cl)cc1)c1ccc(Cl)cc1,23,2.9 µM (antagonist),,,
O=C(Nc1ccccc1)NC(c1ccc(Cl)cc1)c1ccc(Cl)cc1,23,7.05 µM (antagonist),,,
O=C(Nc1ccccc1F)NC(c1ccccc1)c1ccccc1,< 10,,,,
O=C(Nc1ccc(Cl)cc1)NC(c1ccccc1)c1ccccc1,< 20,,,,
O=C(Nc1ccc(I)cc1)NC(c1ccccc1)c1ccccc1,< 10,,,,
O=C(Nc1ccccc1)NC(c1ccccc1)c1ccccc1,< 10,,,,
O=C(Nc1ccc(F)cc1)NC(c1ccccc1)c1ccccc1,< 10,,,,
O=C(Nc1ccc(CO)cc1)NC(c1ccc(Br)cc1)c1ccc(Br)cc1,< 20,,,,
O=C(Nc1ccccc1)NC(c1ccc(Br)cc1)c1ccc(Br)cc1,38,2.9 µM (antagonist),,,
O=C(Nc1ccc(Br)cc1)NC(c1ccccc1)c1ccccc1,< 20,,,,
